The source of these data is PubChem BioAssay.

Each structure is given as a SMILES string. Calls of active or inactive are those of the source.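 How the source made its calls, unless noted: active means GFP response above 150% of the DMSO level; inconclusive means fewer than 70 events counted for a yeast strain; inactive means the rest.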

Assay [1] can be described thus: hit retest on RPL19A-GFP reporter strain – cell-based, S. cerevisiae, flow cytometry, cherry picks, mother/daughter gates, confirmation (AID 2270;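 active means GFP response below 50% of the DMSO control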). The following applies: 3 h, at 10 µM, stronger effect = lower value, 100 = same GFP as DMSO wells.
Assay [2] in a line: yeast TOR pathway reporter LAP4-GFP change – cell-based, cherry picks, flow cytometry, mother/daughter gates, confirmation (AID 2271;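 active means GFP response above 150% of the DMSO control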;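 further: ratio of sample to DMSO plate mean so 100% equals DMSO level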). As to conditions: S. cerevisiae LAP4-GFP strain, 3 h, at 10 µM, stronger effect = higher value, 100 means same as DMSO control. In a few lines: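 Test system: GFP-fusion yeast strain / Amount: 0.2 OD600 cells / Buffer or medium: SC medium / Dosing: 10 µM single dose / Incubation: compound exposure 3 h at 30 °C, end-over-end rotation / Detection: HT flow cytometry, GFP fluorescence channel / Evaluation: median GFP fluorescence as percent of plate-mean DMSO wells / Control set: DMSO-only negative wells, rapamycin 400 ng/mL positive wells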
In general terms: A flow cytometer gives signals particle by particle.

Assay [3] can be described thus: TOR pathway reporter MEP2-GFP, retest of hits – S. cerevisiae, flow cytometry GFP, cherry picks, confirmation (AID 2272;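 active means GFP response above 150% of the DMSO control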;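 further: ratio of well signal to plate DMSO mean so 100% equals DMSO level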). As to conditions: S. cerevisiae MEP2-GFP strain, 3 h, at 10 µM, stronger effect = higher value.
Assay [4] is described as follows: yeast AGP1-GFP fluorescence change, single-dose – cell-based, flow cytometry, S. cerevisiae, cherry picks, confirmation (AID 2273).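 Further: median GFP channel fluorescence over the whole cell population gate.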 As to conditions: S. cerevisiae AGP1-GFP strain, 3 h, at 10 µM.
The nature of assay [5]: TOR pathway CIT2 reporter hit retest – S. cerevisiae, GFP fusion, cherry picks, mother/daughter gates, confirmation (AID 2274). The following applies: S. cerevisiae CIT2-GFP strain, flow cytometry, 3 h, at 10 µM, stronger effect = higher value.
The mark [6] stands for this setting: measured here: daughter cell gate.
Setting [7] is: measured here: mother cell gate.
Where [8] appears, read: measured here: daughter cell gate response.
Where [9] appears, read: measured here: mother cell gate response.

As to `N/C(Cc1ccc(Cl)cc1Cl)=N\OC(=O)c1ccccc1`, the GFP response vs DMSO is 99.2% (inactive) in assay [1], 86.3% in assay [1] (setting [6]), 89.4% in assay [1] (setting [7]) and 125% (inactive) in assay [3]. Also, the results for the GFP response relative to DMSO in assay [2], in assay [2] (setting [8]) and in assay [2] (setting [9]) were 222% (active), 145% and 213%, respectively. Moreover, the GFP response, % of DMSO in assay [4] is 105% (inactive); in assay [5] it was 181% (active); in assay [5] (setting [6]) it was 117%; in assay [5] (setting [7]), 157%.

As for `COc1ccc(NC(=O)CCN2CCN(S(=O)(=O)c3cc(Cl)ccc3OC)CC2)cc1`, the GFP response vs DMSO is 99% (inactive) in assay [1], 97.8% in assay [1] (setting [6]), 94.3% in assay [1] (setting [7]) and 101% (inactive) in assay [3]. The GFP response relative to DMSO in assay [2] is 99.8% (inactive); in assay [2] (setting [8]), 98.2%; in assay [2] (setting [9]), 96.2%. For the same molecule, the GFP response, % of DMSO in assay [4] is 105% (inactive); in assay [5], 102% (inactive); in assay [5] (setting [6]), 100%; in assay [5] (setting [7]) it was 102%.

On to `Cc1nc(C)c(-c2csc(NCCc3ccccc3)n2)s1`, for which the GFP response vs DMSO in assay [1] was 96.7% (inactive); in assay [1] (setting [6]), 96.4%; in assay [1] (setting [7]) it was 95.9%; in assay [3], 112% (inactive). The GFP response relative to DMSO was 112% (inactive) in assay [2], 105% in assay [2] (setting [8]) and 113% in assay [2] (setting [9]). The GFP response, % of DMSO is 96.6% (inactive) in assay [4], 108% (inactive) in assay [5], 110% in assay [5] (setting [6]) and 107% in assay [5] (setting [7]).

For `CC1CN(c2nc3ccccn3c(=O)c2/C=C(\C#N)C(=O)N2CCOCC2)CC(C)O1` (stereo not drawn), the GFP response vs DMSO in assay [1] is 98.5% (inactive); in assay [1] (setting [6]) it was 99.3%; in assay [1] (setting [7]) it was 98.4%; in assay [3] it was 101% (inactive). Also, the figures for the GFP response relative to DMSO in assay [2], in assay [2] (setting [8]) and in assay [2] (setting [9]) were 102% (inactive), 97.5% and 104%, respectively. The GFP response, % of DMSO is 95% (inactive) in assay [4], 100% (inactive) in assay [5], 99.3% in assay [5] (setting [6]) and 102% in assay [5] (setting [7]).

As for `Cc1cc(C)c(OCC(=O)Nc2nc(-c3ccccn3)cs2)c(C)c1`, the GFP response vs DMSO is 98.6% (inactive) in assay [1], 98.3% in assay [1] (setting [6]), 98.8% in assay [1] (setting [7]) and 103% (inactive) in assay [3]. Moreover, the GFP response relative to DMSO is 121% (inactive) in assay [2], 115% in assay [2] (setting [8]) and 126% in assay [2] (setting [9]). Further, the GFP response, % of DMSO in assay [4] is 95.8% (inactive); in assay [5], 92.2% (inactive); in assay [5] (setting [6]) it was 95.2%; in assay [5] (setting [7]), 88.8%.

In the case of `O=C(O)CCCn1nc(-c2ccccc2)c2ccccc21`, the GFP response vs DMSO in assay [1] is 99% (inactive); in assay [1] (setting [6]) it was 98.4%; in assay [1] (setting [7]) it was 100%; in assay [3], 103% (inactive). Besides, the figures for the GFP response relative to DMSO in assay [2], in assay [2] (setting [8]) and in assay [2] (setting [9]) were 112% (inactive), 112% and 111%, respectively. Besides, the GFP response, % of DMSO is 101% (inactive) in assay [4], 103% (inactive) in assay [5], 106% in assay [5] (setting [6]) and 96.8% in assay [5] (setting [7]).

For `N=c1n(CCN2CCCCC2)c2ccccc2n1CC(=O)c1ccc(Cl)c(Cl)c1`, the GFP response vs DMSO in assay [1] is 99.5% (inactive); in assay [1] (setting [6]), 99%; in assay [1] (setting [7]) it was 100%; in assay [3], 100% (inactive). Besides, the GFP response relative to DMSO was 101% (inactive) in assay [2], 100% in assay [2] (setting [8]) and 102% in assay [2] (setting [9]). Moreover, the GFP response, % of DMSO in assay [4] is 99.4% (inactive); in assay [5], 96.5% (inactive); in assay [5] (setting [6]) it was 93.2%; in assay [5] (setting [7]) it was 78.3%.

Take `CCOc1ccccc1NC1=C(Cl)C(=O)N(Cc2ccccc2)C1=O`: the GFP response vs DMSO is 103% (inactive) in assay [1], 102% in assay [1] (setting [6]), 104% in assay [1] (setting [7]) and 104% (inactive) in assay [3]. Moreover, the GFP response relative to DMSO is 96.2% (inactive) in assay [2], 97.2% in assay [2] (setting [8]) and 97.2% in assay [2] (setting [9]). Besides, the GFP response, % of DMSO in assay [4] is 98.5% (inactive); in assay [5], 99.1% (inactive); in assay [5] (setting [6]), 99.7%; in assay [5] (setting [7]) it was 98.7%.

As for `COc1cccc(N=Cc2nc(-c3ccccc3)oc2OC(C)=O)c1`, the GFP response vs DMSO in assay [1] is 97.4% (inactive); in assay [1] (setting [6]), 96.1%; in assay [1] (setting [7]) it was 98.7%; in assay [3] it was 87.8% (inactive). The figures for the GFP response relative to DMSO in assay [2], in assay [2] (setting [8]) and in assay [2] (setting [9]) were 108% (inactive), 101% and 113%, respectively. For the same molecule, the GFP response, % of DMSO in assay [4] was 87.5% (inactive); in assay [5] it was 95.5% (inactive); in assay [5] (setting [6]), 95.4%; in assay [5] (setting [7]), 95%.

Turning to `O=C(COC(=O)/C=C/c1cccs1)Nc1nc(-c2cccc(Br)c2)cs1`, the GFP response vs DMSO in assay [1] is 102% (inactive); in assay [1] (setting [6]), 103%; in assay [1] (setting [7]) it was 102%; in assay [3], 100% (inactive). Moreover, the results for the GFP response relative to DMSO in assay [2], in assay [2] (setting [8]) and in assay [2] (setting [9]) were 89% (inactive), 94.1% and 89%, respectively. Moreover, the GFP response, % of DMSO in assay [4] is 96.7% (inactive); in assay [5], 110% (inactive); in assay [5] (setting [6]) it was 108%; in assay [5] (setting [7]), 112%.

Take `COC(=O)C1=C(C)NC(C)=C(C(=O)OC)C1c1ccc(OC(=O)c2oc3ccccc3c2C)c(OC)c1`: the GFP response vs DMSO in assay [1] is 98.8% (inactive); in assay [1] (setting [6]) it was 98.1%; in assay [1] (setting [7]), 98.8%; in assay [3] it was 98.8% (inactive). Further, the GFP response relative to DMSO is 90% (inactive) in assay [2], 90.4% in assay [2] (setting [8]) and 89.9% in assay [2] (setting [9]). Also, the GFP response, % of DMSO was 103% (inactive) in assay [4], 103% (inactive) in assay [5], 102% in assay [5] (setting [6]) and 104% in assay [5] (setting [7]).

Consider `CCCCOc1cccc(/C=C(\C#N)C(=O)NC2CC2)c1`, for which the GFP response vs DMSO is 93.5% (inactive) in assay [1], 92.1% in assay [1] (setting [6]), 92.5% in assay [1] (setting [7]) and 113% (inactive) in assay [3]. Further, the GFP response relative to DMSO in assay [2] was 117% (inactive); in assay [2] (setting [8]), 114%; in assay [2] (setting [9]), 116%. Also, the GFP response, % of DMSO in assay [4] was 92.7% (inactive); in assay [5], 99.7% (inactive); in assay [5] (setting [6]), 99.1%; in assay [5] (setting [7]) it was 96.1%.

Take `Cc1ccc(-c2csc(NC(=O)c3cccc([N+](=O)[O-])c3)n2)cc1`: the GFP response vs DMSO is 101% (inactive) in assay [1], 98.1% in assay [1] (setting [6]), 97.5% in assay [1] (setting [7]) and 107% (inactive) in assay [3]. Moreover, the GFP response relative to DMSO in assay [2] is 97% (inactive); in assay [2] (setting [8]), 95.9%; in assay [2] (setting [9]), 97.3%. Moreover, the GFP response, % of DMSO in assay [4] was 99.6% (inactive); in assay [5] it was 98.8% (inactive); in assay [5] (setting [6]), 97.4%; in assay [5] (setting [7]), 93.2%.
